11 compounds from ChEMBL document CHEMBL2407061, “Medicinal chemistry of dihydropyran-based medium ring macrolides related to aspergillides: selective inhibition of PI3Kα” (J Med Chem, 2013) can be followed below.

The source made the active and inactive calls. The rule behind the calls is not given here.

In one experiment the test system is A-375. Briefly: Antiproliferative activtiy against human A375 cells assessed as growth inhibition after 48 hrs by MTT assay. It counts as functional, cell-based. Conditions: A-375, 48 h. In short, it runs like this: (§1)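 15000 cells per well in 200µl medium, exposed to a range of concentrations for 48 h (compounds in DMSO, diluted in complete medium). MTT (20µl of 2.5 mg/ml) added for 2 h at 37°C, formazan dissolved in DMSO, OD read at 570 nm. Viability = OD test/OD control ×100. IC50 taken from the concentration–survival curve after blank subtraction.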

The next experiment has as its system PC-3. Put plainly: Antiproliferative activtiy against human PC3 cells assessed as growth inhibition after 48 hrs by MTT assay. Particulars: PC-3, 48 h. It counts as functional, cell-based. In short, it runs like this: as §1
In experiment [1] the test system is HL-60. Briefly: Antiproliferative activtiy against human HL60 cells assessed as growth inhibition after 48 hrs by MTT assay. It counts as functional, cell-based. Particulars: HL-60, 48 h. In short, it runs like this:
as §1

Experiment [2] concerns HL-60. Briefly: Induction of apoptosis in human HL60 cells assessed as decrease in expression of cytochrome c in mitochondrial fraction after 6 hrs by Western blot analysis. It counts as functional, cell-based. In short, it runs like this: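 4×10^6 HL-60 cells treated for 6 h. Cytosolic fraction from a 2 min digitonin lysis then 12000g spin; mitochondrial fraction lysed in RIPA. Cytochrome c detected by western blot, with COX IV as the mitochondrial loading control and β-actin as the cytosolic loading control.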

Experiment [3] deals with Phosphatidylinositol 4,5-bisphosphate 3-kinase catalytic subunit alpha isoform (Homo sapiens) (UniProt P42336). Put plainly: Inhibition of PI3K p110 alpha in human HL60 cells assessed as inhibition of mTOR phosphorylation by Western blotting analysis. Type of experiment: cell-based. Particulars: HL-60. The gist of the method: (§2)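 Treated and untreated HL-60 cells spun at 400g at 4°C, washed in PBS and lysed in RIPA buffer for whole-cell lysate. 60 µg protein per lane run on SDS-PAGE and probed with primary antibodies. ECL chemiluminescence detection, with β-actin as the loading control.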

Experiment [4] relates to HL-60. Briefly: Induction of apoptosis in human HL60 cells assessed as mitochondrial membrane potential loss after 6 hrs by RH 123 staining-based flow cytometer analysis. Type of experiment: functional, cell-based. In short, it runs like this: (§3)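 1×10^6 HL-60 cells in 12-well plates, exposed to 5, 10 or 20 µM for 6 h. Rhodamine 123 added 30 min before the end. Cells collected at 400 g, washed once in PBS, and fluorescence read in the FL-1 channel of a flow cytometer.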

For experiment [5], the target named is Phosphatidylinositol 4,5-bisphosphate 3-kinase catalytic subunit alpha isoform (Homo sapiens) (UniProt P42336). Briefly: Inhibition of PI3K p110 alpha in human HL60 cells assessed as PARP 1 clevage by Western blotting analysis. Particulars: HL-60. It counts as cell-based. In short, it runs like this: as §2
Experiment [6] concerns HL-60. Briefly: Inhibition of human ERK 1/2 expression in human HL60 cells by Western blotting analysis. It counts as functional, cell-based. The gist of the method:
as §2

For experiment [7], the target named is Phosphatidylinositol 4,5-bisphosphate 3-kinase catalytic subunit alpha isoform (Homo sapiens) (UniProt P42336). Briefly: Inhibition of PI3K p110 alpha in human HL60 cells assessed as caspase 3 clevage by Western blotting analysis. It counts as cell-based. Particulars: HL-60. In short, it runs like this: as §2
For experiment [8] the target is unchanged. Briefly: Inhibition of PI3K p110 alpha in human HL60 cells assessed as inhibition of GSK3 beta phosphorylation by Western blotting analysis. Type of experiment: cell-based. Particulars: HL-60. The gist of the method:
as §2

Experiment [9] shares this target. Put plainly: Inhibition of PI3K p110 alpha in human HL60 cells assessed as effect on total AKT level by Western blotting analysis. It counts as cell-based. Particulars: HL-60. The gist of the method: as §2
For experiment [10] the target is unchanged. Briefly: Inhibition of PI3K p110 alpha in human HL60 cells assessed as inhibition of AKT phosphorylation at AKT S473 by Western blotting analysis. Type of experiment: cell-based. Conditions: HL-60. The gist of the method:
as §2

Experiment [11] shares this target. Put plainly: Inhibition of PI3K p110 alpha in human HL60 cells assessed as inhibition of AKT phosphorylation at T308 by Western blotting analysis. Type of experiment: cell-based. Particulars: HL-60. In short, it runs like this:
as §2

For experiment [12], the system named is HL-60. Put plainly: Cell cycle arrest in human HL60 cells assessed as accumulation at G0/G1 phase at 20 uM after 6 hrs using by propidium iodide staining by FACS analysis (reference value: 6%). Type of experiment: functional.
In experiment [13] the target is Phosphatidylinositol 4,5-bisphosphate 3-kinase catalytic subunit alpha isoform (Homo sapiens) (UniProt P42336). Put plainly: Inhibition of PI3K p110 alpha in human HL60 cells by Western blotting analysis. Type of experiment: cell-based. Conditions: HL-60. The gist of the method:
as §2

In experiment [14] the test system is HL-60. Briefly: Cell cycle arrest in human HL60 cells assessed as accumulation at G0/G1 phase at 5 uM after 6 hrs using by propidium iodide staining by FACS analysis (reference value: 6%). It counts as functional.
For experiment [15], the system named is HL-60. Put plainly: Cell cycle arrest in human HL60 cells assessed as accumulation at G0/G1 phase at 10 uM after 6 hrs using by propidium iodide staining by FACS analysis (reference value: 6%). Type of experiment: functional.
The test system of experiment [16] is HL-60. Put plainly: Induction of apoptosis in human HL60 cells assessed as early apoptotic cells at 20 uM after 6 hrs by Annexine V/propidium iodide staining-based FACS flow cytometry analysis (reference value: 4%). Type of experiment: functional.
For experiment [17], the system named is HL-60. Put plainly: Induction of apoptosis in human HL60 cells assessed as early apoptotic cells at 10 uM after 6 hrs by Annexine V/propidium iodide staining-based FACS flow cytometry analysis (reference value: 4%). Type of experiment: functional.
For experiment [18], the system named is HL-60. Put plainly: Induction of apoptosis in human HL60 cells assessed as early apoptotic cells at 5 uM after 6 hrs by Annexine V/propidium iodide staining-based FACS flow cytometry analysis (reference value: 4%). It counts as functional.
Experiment [19] relates to HL-60. Briefly: Induction of apoptosis in human HL60 cells assessed as late apoptotic cells at 20 uM after 6 hrs by Annexine V/propidium iodide staining-based FACS flow cytometry analysis (reference value: 2%). Type of experiment: functional.
For experiment [20], the system named is HL-60. Put plainly: Induction of apoptosis in human HL60 cells assessed as late apoptotic cells at 10 uM after 6 hrs by Annexine V/propidium iodide staining-based FACS flow cytometry analysis (reference value: 2%). Type of experiment: functional.
The subject of experiment [21] is HL-60. Briefly: Induction of apoptosis in human HL60 cells assessed as late apoptotic cells at 5 uM after 6 hrs by Annexine V/propidium iodide staining-based FACS flow cytometry analysis (reference value: 2%). It counts as functional.
Experiment [22] deals with HL-60. Put plainly: Induction of apoptosis in human HL60 cells assessed as mitochondrial membrane potential loss at 20 uM after 6 hrs by RH 123 staining-based flow cytometer analysis (reference value: 6%). It counts as functional. In short, it runs like this: as §3
Experiment [23] relates to HL-60. Briefly: Induction of apoptosis in human HL60 cells assessed as mitochondrial membrane potential loss at 5 uM after 6 hrs by RH 123 staining-based flow cytometer analysis (reference value: 6%). It counts as functional. In short, it runs like this: as §3
Experiment [24] relates to HL-60. Briefly: Induction of apoptosis in human HL60 cells assessed as mitochondrial membrane potential loss at 10 uM after 6 hrs by RH 123 staining-based flow cytometer analysis (reference value: 6%). It counts as functional. The gist of the method:
as §3

The subject of experiment [25] is HL-60. Briefly: Induction of apoptosis in human HL60 cells assessed as change in nuclear morphology at 5 to 20 uM after 6 hrs by Hoechst 33258 staining-based inverted fluorescence analysis. Type of experiment: functional, cell-based. The gist of the method: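 HL-60 cells exposed for 6 h. Spun at 400 g, washed twice in PBS, stained 30 min at room temperature under subdued light with Hoechst 33258 (10 µg/ml in citrate/phosphate buffer with 0.05% Tween 20). Mounted in PBS:glycerol 1:1 and viewed by UV-excitation fluorescence microscopy for nuclear changes and apoptotic bodies.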

Experiment [26] can be described thus: Cytotoxicity against human FR2 cells after 48 hrs by MTT assay. Type of experiment: cell-based. Particulars: FR2, 48 h. In short, it runs like this: as §1
Experiment [27] deals with HL-60. Put plainly: Induction of apoptosis in human HL60 cells assessed as change in cell morphology after 6 hrs.
Experiment [28] relates to HL-60. Briefly: Induction of apoptosis in human HL60 cells assessed as blebbing and shrinkage of cells at 5 to 20 uM after 6 hrs by phase contrast microscopy.

Phosphatidylinositol 4,5-bisphosphate 3-kinase catalytic subunit alpha isoform (Homo sapiens), sequence (P42336 whole entry, canonical isoform): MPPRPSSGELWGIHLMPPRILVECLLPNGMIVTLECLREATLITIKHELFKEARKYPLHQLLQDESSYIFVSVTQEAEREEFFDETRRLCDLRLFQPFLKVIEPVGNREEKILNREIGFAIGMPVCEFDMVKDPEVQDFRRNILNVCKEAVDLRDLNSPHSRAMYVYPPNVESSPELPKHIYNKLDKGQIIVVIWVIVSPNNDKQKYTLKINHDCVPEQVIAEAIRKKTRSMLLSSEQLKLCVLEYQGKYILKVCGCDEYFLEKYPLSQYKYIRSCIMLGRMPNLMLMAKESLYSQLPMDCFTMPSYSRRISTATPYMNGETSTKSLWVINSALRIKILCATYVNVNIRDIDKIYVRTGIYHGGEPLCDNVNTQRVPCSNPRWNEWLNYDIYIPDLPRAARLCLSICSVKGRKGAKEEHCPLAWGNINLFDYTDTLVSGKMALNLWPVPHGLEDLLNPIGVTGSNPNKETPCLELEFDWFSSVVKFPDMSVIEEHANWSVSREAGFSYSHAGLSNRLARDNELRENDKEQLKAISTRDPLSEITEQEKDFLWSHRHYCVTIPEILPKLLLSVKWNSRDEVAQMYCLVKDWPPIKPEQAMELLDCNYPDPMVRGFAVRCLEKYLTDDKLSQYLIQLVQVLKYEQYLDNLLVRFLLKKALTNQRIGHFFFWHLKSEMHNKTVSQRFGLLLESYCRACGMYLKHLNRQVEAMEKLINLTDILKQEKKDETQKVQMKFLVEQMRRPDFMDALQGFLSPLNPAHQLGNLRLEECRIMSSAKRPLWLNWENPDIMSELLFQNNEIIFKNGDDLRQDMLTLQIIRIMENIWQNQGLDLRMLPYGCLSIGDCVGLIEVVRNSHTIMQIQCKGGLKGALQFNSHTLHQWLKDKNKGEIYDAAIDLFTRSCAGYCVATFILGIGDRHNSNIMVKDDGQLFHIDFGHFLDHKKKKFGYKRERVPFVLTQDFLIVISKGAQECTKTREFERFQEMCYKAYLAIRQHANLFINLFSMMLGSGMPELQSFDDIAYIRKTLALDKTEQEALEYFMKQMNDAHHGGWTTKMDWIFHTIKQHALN

Regarding `CO[C@H]1C=C[C@H]2C/C=C\C[C@H](c3ccc(Br)cc3)OC(=O)C[C@@H]1O2`, the IC50 with A-375 worked out at 5.45 µM; in the experiment on PC-3 it was 15.8 µM; with HL-60 [1], 10 µM.
As for `CO[C@H]1C=C[C@H]2C/C=C\C[C@H](c3ccc(-c4ccccc4C(F)(F)F)cc3)OC(=O)C[C@@H]1O2`, the result in the experiment on HL-60 [2] and in the experiment with HL-60 [28] was Active. Besides, the inhibition result in experiment [3], in experiment [8], in [10], in experiment [11] and in experiment [13] was “Active” in each case. The Activity entry with HL-60 [4] is “Dose-dependent effect”; in the experiment with HL-60 [12], 37%; in the experiment with HL-60 [14], 24%; with HL-60 [15] it was 30%; in the experiment on HL-60 [16], 37%; with HL-60 [17], 32%. Besides, the Activity amounted to 25% in the experiment on HL-60 [18]; 4% with HL-60 [19]; 4% with HL-60 [20]; 3% in the experiment with HL-60 [21]; 62% in the experiment with HL-60 [22]; 21% in the experiment on HL-60 [23]. Besides, the figures for the Activity in the experiment on HL-60 [24], with HL-60 [25] and in the experiment on HL-60 [27] were 36%, “Dose-dependent effect” and “Dose-dependent effect”, respectively. Further, the inhibition result in experiment [5] and in experiment [7] was “Dose-dependent effect” each time. Also, the inhibition result (in the experiment with HL-60 [6]; in [9]) was “inactive” throughout. Further, the IC50 in the experiment on A-375 was 9.64 µM; in experiment [26], no less than 100 µM; in the experiment with PC-3, 7.36 µM; in the experiment on HL-60 [1] it was 1.1 µM.
Regarding `C[C@H]1CCC/C=C/[C@H]2CC[C@H](O)[C@H](CC(=O)O1)O2`, in the experiment with HL-60 [1], the IC50 worked out at 32.8 µM.
Turning to `O=C1C[C@@H]2O[C@@H](C=C[C@@H]2O)C/C=C\C[C@H](c2ccc3ccccc3c2)O1`, the half-maximal inhibitory concentration (IC50) in the experiment with A-375 was 50 µM; in the experiment on PC-3, 21.5 µM; in the experiment with HL-60 [1], 30.9 µM.
Turning to `C[C@H]1CCC/C=C/[C@H]2CC[C@H](O)[C@@H](CC(=O)O1)O2`, in the experiment on HL-60 [1], the IC50 is 81.2 µM.
Turning to `CCO[C@H]1C=C[C@H]2C/C=C\C[C@H](c3ccc(Cl)cc3)OC(=O)C[C@@H]1O2`, the IC50 in the experiment on A-375 was found to be 4.9 µM; with PC-3 it was 9.16 µM; with HL-60 [1], 5.7 µM.
The corresponding values for `COc1ccc(CO[C@H]2C=C[C@H]3C/C=C\C[C@H](c4ccc(F)cc4)OC(=O)C[C@@H]2O3)cc1` are 4.76 µM, 2.23 µM and 8.83 µM.
The corresponding values for `COc1ccc(CO[C@H]2C=C[C@H]3C/C=C\C[C@H](c4ccc5ccccc5c4)OC(=O)C[C@@H]2O3)cc1` are greater than 100 µM, 45.4 µM and 10.2 µM.
The corresponding values for `CCO[C@H]1C=C[C@H]2C/C=C\C[C@H](c3ccc(OC)cc3)OC(=O)C[C@@H]1O2` are 62.7 µM, 56 µM and 69.9 µM.
For `O=C1C[C@@H]2O[C@@H](C=C[C@@H]2O)C/C=C\C[C@H](c2ccc(F)cc2)O1`, the values for the IC50 in the experiment with A-375, in the experiment on PC-3 and in the experiment on HL-60 [1] were 20.8 µM, 35.8 µM and 40.2 µM, respectively.
The corresponding values for `CCO[C@H]1C=C[C@H]2C/C=C\CC[C@H](C)OC(=O)C[C@@H]1O2` are 57 µM, 78 µM and 69.7 µM.
